From ChEMBL document CHEMBL1221396, “Resveratrol oligomers from Vatica albiramis” (J Nat Prod, 2010)
The source made the active and inactive calls. The rule behind the calls is not given here.

How the values were obtained:
HFF [1] = assay: Antiinflammatory activity in human foreskin fibroblast assessed as inhibition of IL-1-beta-induced MMP1 production at 1 uM treated for 24 hrs before IL1-beta challenge measured after 24 hrs by Western blot analysis; type: functional, cell-based
How it was run: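 Fibroblasts were grown in DMEM with 10% FBS at 37 °C under 5% CO2, seeded at 2 × 10⁵ cells/mL, grown to confluence, and treated for 24 h. Secreted MMP-1 was measured by western blot. Blots were blocked in TBS with 5% skim milk and 0.05% Tween-20 for 1 h at room temperature, incubated with primary antibody overnight at 4 °C, then with HRP secondary antibody for 1 h at room temperature.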

HFF [2] = assay: Cytotoxicity against human foreskin fibroblast at 1 uM; type: cell-based

Structure (SMILES): Oc1ccc([C@@H]2c3c(O)cc(O)cc3[C@@H]3c4c(cc(O)cc4[C@H]2[C@@H]2c4cc(O)cc5c4[C@@H](c4cc(O)cc(O)c4[C@H]2c2ccc(O)cc2)[C@H](c2ccc(O)cc2)O5)O[C@H]3c2ccc(O)cc2)cc1
- inhibition (HFF [1]): Active
- Activity (HFF [2]): Non-toxic

Structure (SMILES): OC[C@H]1O[C@@H](Oc2cc(O)cc([C@@H]3c4c(/C=C/c5ccc(O)cc5)cc(O[C@@H]5O[C@H](CO)[C@@H](O)[C@H](O)[C@H]5O)cc4O[C@H]3c3ccc(O)cc3)c2)[C@H](O)[C@@H](O)[C@@H]1O
- inhibition (HFF [1]): inactive

Structure (SMILES): Oc1ccc(/C=C/c2cc(O)cc3c2[C@@H](c2cc(O)cc(O)c2)[C@H](c2ccc(O)cc2)O3)cc1
- inhibition (HFF [1]): inactive

Structure (SMILES): Oc1ccc(/C=C\c2cc(O)cc3c2[C@@H](c2cc(O)cc(O)c2)[C@H](c2ccc(O)cc2)O3)cc1
- inhibition (HFF [1]): inactive

Structure (SMILES): Oc1ccc([C@H]2c3c(O)cc(O)cc3[C@@H]3c4c(cc(O)cc4[C@H]2O)O[C@H]3c2ccc(O)cc2)cc1
- inhibition (HFF [1]): inactive

Structure (SMILES): Oc1ccc([C@H]2c3c(O)cc4c(c3[C@@H]3[C@@H](c5ccc(O)cc5)c5c(O)cc6c(c5[C@H]23)[C@@H](c2cc(O)cc(O)c2)[C@H](c2ccc(O)cc2)O6)[C@@H](c2cc(O)cc(O)c2)[C@H](c2ccc(O)cc2)O4)cc1 [STENOPHYLLOL C]
- inhibition (HFF [1]): Active
- Activity (HFF [2]): Non-toxic

Structure (SMILES): OC[C@H]1O[C@@H](Oc2cc3c4c(c2)[C@@H]([C@@H]2c5cc(O)cc6c5[C@@H](c5cc(O)cc(O)c5[C@H]2c2ccc(O)cc2)[C@H](c2ccc(O)cc2)O6)[C@H](c2ccc(O)cc2)c2c(O)cc(O)cc2[C@H]4[C@H](c2ccc(O)cc2)O3)[C@H](O)[C@@H](O)[C@@H]1O [VATALBINOSIDE A]
- inhibition (HFF [1]): Active
- Activity (HFF [2]): Non-toxic

Structure (SMILES): Oc1ccc([C@@H]2c3c(O)cc(O)cc3[C@@H]3c4c(cc(O)cc4[C@H]2[C@@H]2c4cc(O)c([C@@H](c5ccc(O)cc5)[C@@H]5c6c(c(O)cc7c6[C@@H](c6cc(O)cc(O)c6)[C@H](c6ccc(O)cc6)O7)[C@H](c6cc(O)cc7c6[C@H](c6cc(O)cc(O)c6)[C@@H](c6ccc(O)cc6)O7)[C@H]5c5ccc(O)cc5)c5c4[C@@H](c4cc(O)cc(O)c4[C@H]2c2ccc(O)cc2)[C@H](c2ccc(O)cc2)O5)O[C@H]3c2ccc(O)cc2)cc1 [VATERIAPHENOL A]
- inhibition (HFF [1]): Active
- Activity (HFF [2]): Non-toxic

Structure (SMILES): Oc1ccc([C@@H]2c3c(O)cc4c(c3[C@@H]3c5c(O)cc6c(c5[C@H]2[C@H]3c2ccc(O)cc2)[C@@H](c2cc(O)cc(O)c2)[C@H](c2ccc(O)cc2)O6)[C@@H](c2cc(O)cc(O)c2)[C@H](c2ccc(O)cc2)O4)cc1 [VATICANOL C]
- inhibition (HFF [1]): Active
- Activity (HFF [2]): Non-toxic

Structure (SMILES): Oc1ccc([C@@H]2c3c(O)cc(O)cc3[C@@H]3c4c(cc(O)c5c4[C@@H]2[C@H](c2ccc(O)cc2)[C@H]5c2cc(O)cc4c2[C@@H](c2cc(O)cc(O)c2)[C@H](c2ccc(O)cc2)O4)O[C@H]3c2ccc(O)cc2)cc1 [Vaticanol B]
- inhibition (HFF [1]): Active
- Activity (HFF [2]): Non-toxic
